Measurements taken from ChEMBL document CHEMBL3120154, “2-[N-Alkyl(R-phenyl)-aminomethyl]-3-phenyl-7-trifluoromethylquinoxalines as anticancer agents inhibitors of folate enzymes” (Eur J Med Chem, 2014).

Columns and labels:
Type in all cases: functional
HOP-62 = test: Cytotoxicity against human HOP62 cells at 10^-6 M after 48 hrs by SRB assay; conditions: HOP-62, 48 h, read-out: GI
Procedure, shortened: (§1)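 Run by NCI on its 60-line human tumor cell panel, after a three-cell-line prescreen. Cells were exposed to drug for 48 h over a 5-log range: 100, 10, 1, 0.1 and 0.01 micromolar. Growth was estimated by sulforhodamine B (SRB) protein staining. Percent growth inhibition (I%) was recorded at each concentration relative to untreated control cells.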

HCT-116 = test: Cytotoxicity against human HCT116 cells at 10^-6 M after 48 hrs by SRB assay; conditions: HCT-116, 48 h, read-out: GI; procedure, shortened: as §1
786-0 = test: Cytotoxicity against human 786-0 cells at 10^-5 M after 48 hrs by SRB assay; conditions: 786-0, 48 h, read-out: GI; procedure, shortened: as §1
U-251 = test: Cytotoxicity against human U251 cells at 10^-6 M after 48 hrs by SRB assay; conditions: U-251, 48 h, read-out: GI
RPMI-8226 = test: Cytotoxicity against human RPMI8226 cells at 10^-5 M after 48 hrs by SRB assay; conditions: RPMI-8226, 48 h, read-out: GI
Procedure, shortened: (§2)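 Second-stage screen in the 60-cell-line human tumor panel at NCI, over a 5-log range (100, 10, 1, 0.1, 0.01 micromolar). Cells were exposed to drug for 48 h and growth was estimated with a sulforhodamine B protein stain. The value is percent growth inhibition at each concentration.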

SK-MEL-2 [1] = test: Cytotoxicity against human SK-MEL-2 cells at 10^-6 M after 48 hrs by SRB assay; conditions: SK-MEL-2, 48 h, read-out: GI; procedure, shortened: as §2
HT-29 = test: Cytotoxicity against human HT-29 cells at 10^-6 M after 48 hrs by SRB assay; conditions: HT-29, 48 h, read-out: GI; procedure, shortened: as §1
A549 = test: Cytotoxicity against human A549 cells at 10^-5 M after 48 hrs by SRB assay; conditions: A549, 48 h, read-out: GI; procedure, shortened: as §1
OVCAR-3 [2] = test: Cytotoxicity against human OVCAR3 cells at 10^-5 M after 48 hrs by SRB assay; conditions: OVCAR-3, 48 h, read-out: GI
Procedure, shortened: (§3)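 Run in the NCI 60-cell-line screen after a three-line prescreen. Cells got a 48 h drug exposure; viability/growth was estimated with the sulforhodamine B protein assay. Growth inhibition (I%) was recorded at 100, 10, 1, 0.1 and 0.01 micromolar. Percent growth is relative to untreated control cells, and negative values indicate cell kill.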

BT-549 [3] = test: Cytotoxicity against human BT549 cells at 10^-6 M after 48 hrs by SRB assay; conditions: BT-549, 48 h, read-out: GI; procedure, shortened: as §1
RXF 393 = test: Cytotoxicity against human RXF393 cells at 10^-6 M after 48 hrs by SRB assay; conditions: RXF 393, 48 h, read-out: GI; procedure, shortened: as §2
IGROV-1 = test: Cytotoxicity against human IGROV1 cells at 10^-6 M after 48 hrs by SRB assay; conditions: IGROV-1, 48 h, read-out: GI; procedure, shortened: as §3
MOLT-4 = test: Cytotoxicity against human MOLT4 cells at 10^-6 M after 48 hrs by SRB assay; conditions: MOLT-4, 48 h, read-out: GI; procedure, shortened: as §3
[4] = Cytotoxicity against human OVCAR4 cells at 10^-6 M after 48 hrs by SRB assay; conditions: OVCAR-4, 48 h, read-out: GI; procedure, shortened: as §2
NCI-H226 = test: Cytotoxicity against human NCI-H226 cells at 10^-5 M after 48 hrs by SRB assay; conditions: NCI-H226, 48 h, read-out: GI; procedure, shortened: as §3
SK-MEL-2 [5] = test: Cytotoxicity against human SK-MEL-2 cells at 10^-5 M after 48 hrs by SRB assay; conditions: SK-MEL-2, 48 h, read-out: GI; procedure, shortened: as §2
M14 = test: Cytotoxicity against human M14 cells at 10^-6 M after 48 hrs by SRB assay; conditions: M14, 48 h, read-out: GI; procedure, shortened: as §3
UACC-62 = test: Cytotoxicity against human UACC62 cells at 10^-6 M after 48 hrs by SRB assay; conditions: UACC-62, 48 h, read-out: GI
NCI/ADR-RES = test: Cytotoxicity against human NCI/ADR-RES cells at 10^-5 M after 48 hrs by SRB assay; conditions: read-out: GI; procedure, shortened: as §3
MCF7 [6] = test: Cytotoxicity against human MCF7 cells at 10^-6 M after 48 hrs by SRB assay; conditions: MCF7, 48 h, read-out: GI; procedure, shortened: as §3
OVCAR-3 [7] = test: Cytotoxicity against human OVCAR3 cells at 10^-6 M after 48 hrs by SRB assay; conditions: OVCAR-3, 48 h, read-out: GI; procedure, shortened: as §3
NCI-H23 = test: Cytotoxicity against human NCI-H23 cells at 10^-6 M after 48 hrs by SRB assay; conditions: NCI-H23, 48 h, read-out: GI; procedure, shortened: as §3
SNB-75 = test: Cytotoxicity against human SNB75 cells at 10^-6 M after 48 hrs by SRB assay; conditions: SNB-75, 48 h, read-out: GI
LOX IMVI = test: Cytotoxicity against human LOXIMVI cells at 10^-5 M after 48 hrs by SRB assay; conditions: read-out: GI; procedure, shortened: as §3
SF-539 = test: Cytotoxicity against human SF539 cells at 10^-5 M after 48 hrs by SRB assay; conditions: SF-539, 48 h, read-out: GI; procedure, shortened: as §2
SK-MEL-5 = test: Cytotoxicity against human SK-MEL-5 cells at 10^-5 M after 48 hrs by SRB assay; conditions: SK-MEL-5, 48 h, read-out: GI; procedure, shortened: as §2
SW-620 = test: Cytotoxicity against human SW620 cells at 10^-6 M after 48 hrs by SRB assay; conditions: SW-620, 48 h, read-out: GI
SF-295 = test: Cytotoxicity against human SF295 cells at 10^-6 M after 48 hrs by SRB assay; conditions: SF-295, 48 h, read-out: GI; procedure, shortened: as §2
[8] = Cytotoxicity against human UACC257 cells at 10^-6 M after 48 hrs by SRB assay; conditions: UACC-257, 48 h, read-out: GI
HL-60(TB) = test: Cytotoxicity against human HL-60(TB) cells at 10^-6 M after 48 hrs by SRB assay; conditions: HL-60, 48 h, read-out: GI
Procedure, shortened: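 NCI 60-human-tumour-cell-line screen run over a 5-log dose range (100, 10, 1, 0.1 and 0.01 µM). Cells were exposed to drug for 48 h. Growth was estimated by sulforhodamine B protein staining. Values are percent growth inhibition at each concentration, relative to untreated control cells.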

MCF7 [9] = test: Cytotoxicity against human MCF7 cells at 10^-5 M after 48 hrs by SRB assay; conditions: MCF7, 48 h, read-out: GI; procedure, shortened: as §3
NCI-H522 = test: Cytotoxicity against human NCI-H522 cells at 10^-6 M after 48 hrs by SRB assay; conditions: NCI-H522, 48 h, read-out: GI; procedure, shortened: as §3
KM12 = test: Cytotoxicity against human KM12 cells at 10^-5 M after 48 hrs by SRB assay; conditions: KM12, 48 h, read-out: GI; procedure, shortened: as §3
BT-549 [10] = test: Cytotoxicity against human BT549 cells at 10^-5 M after 48 hrs by SRB assay; conditions: BT-549, 48 h, read-out: GI; procedure, shortened: as §1
SNB-19 = test: Cytotoxicity against human SNB19 cells at 10^-5 M after 48 hrs by SRB assay; conditions: SNB-19, 48 h, read-out: GI

Row | Compound | inhibition of growth at 1 µM (HOP-62) [%] | inhibition of growth at 1 µM (HCT-116) [%] | inhibition of growth at 10 µM (786-0) [%] | inhibition of growth at 1 µM (U-251) [%] | inhibition of growth at 10 µM (RPMI-8226) [%] | inhibition of growth at 1 µM (SK-MEL-2 [1]) [%] | inhibition of growth at 1 µM (HT-29) [%] | inhibition of growth at 10 µM (A549) [%] | inhibition of growth at 10 µM (OVCAR-3 [2]) [%] | inhibition of growth at 1 µM (BT-549 [3]) [%] | inhibition of growth at 1 µM (RXF 393) [%] | inhibition of growth at 1 µM (IGROV-1) [%] | inhibition of growth at 1 µM (MOLT-4) [%] | inhibition of growth at 1 µM [4] [%] | inhibition of growth at 10 µM (NCI-H226) [%] | inhibition of growth at 10 µM (SK-MEL-2 [5]) [%] | inhibition of growth at 1 µM (M14) [%] | inhibition of growth at 1 µM (UACC-62) [%] | inhibition of growth at 10 µM (NCI/ADR-RES) [%] | inhibition of growth at 1 µM (MCF7 [6]) [%] | other results
1 | CCN(Cc1nc2cc(C(F)(F)F)ccc2nc1-c1ccccc1)c1ccc(OC)c(OC)c1 | < 40 | 12 | 15 | < 40 | 97 | < 40 | < 40 | 79 | 31 | < 40 | 57 | < 40 | < 40 | < 40 | 32 | 15 | < 40 | < 40 | 21 | < 40 | inhibition of growth at 1 µM (OVCAR-3 [7]): 25%; inhibition of growth at 1 µM (NCI-H23): 14%; inhibition of growth at 1 µM (SNB-75): < 40%; inhibition of growth at 10 µM (LOX IMVI): 23%; inhibition of growth at 10 µM (SF-539): 18%; inhibition of growth at 10 µM (SK-MEL-5): 17%; inhibition of growth at 1 µM (SW-620): < 40%; inhibition of growth at 1 µM (SF-295): < 40%; inhibition of growth at 1 µM [8]: 104%; inhibition of growth at 1 µM (HL-60(TB)): < 40%; inhibition of growth at 10 µM (MCF7 [9]): 25%; inhibition of growth at 1 µM (NCI-H522): < 40%; inhibition of growth at 10 µM (KM12): < 40%; inhibition of growth at 10 µM (BT-549 [10]): 33%; inhibition of growth at 10 µM (SNB-19): < 40%
2 | C#CCN(Cc1nc2cc(C(F)(F)F)ccc2nc1-c1ccccc1)c1ccc(C)cc1 | 56 | 66 | 70 | < 40 | < 40 | 41 | < 40 | 55 | 125 | < 40 | < 40 | < 40 | 67 | < 40 | 91 | 72 | 54 | < 40 | 113 | 64 | inhibition of growth at 1 µM (OVCAR-3 [7]): 62%; inhibition of growth at 1 µM (NCI-H23): < 40%; inhibition of growth at 1 µM (SNB-75): < 40%; inhibition of growth at 10 µM (LOX IMVI): 54%; inhibition of growth at 10 µM (SF-539): 49%; inhibition of growth at 10 µM (SK-MEL-5): 99%; inhibition of growth at 1 µM (SW-620): < 40%; inhibition of growth at 1 µM (SF-295): 56%; inhibition of growth at 1 µM [8]: < 40%; inhibition of growth at 1 µM (HL-60(TB)): 66%; inhibition of growth at 10 µM (MCF7 [9]): 70%; inhibition of growth at 1 µM (NCI-H522): 49%; inhibition of growth at 10 µM (KM12): 137%; inhibition of growth at 10 µM (BT-549 [10]): < 40%; inhibition of growth at 10 µM (SNB-19): 92%
